The values below come from ChEMBL document CHEMBL1828539, “Development of a novel furocoumarin derivative inhibiting NF-κB dependent biological functions: design, synthesis and biological effects” (Eur J Med Chem, 2011).

Active and inactive are the calls of the source. The calls are words filed in the database; no cut-off is given here.

A short description of assay [1]: Inhibition of reconstituted NF-KB p50-p65 heterodimer/DNA interaction after 20 mins by EMSA. In outline: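 p50 (10 ng) plus p65 (10 ng) human NF-κB proteins preincubated 20 min at room temperature with varying compound concentrations in buffer TF, 5% glycerol, 1 mM DTT. 0.25 ng 32P-labeled NF-κB site oligo then added for a further 20 min. Bound and free probe separated on 6% native polyacrylamide gel (0.25× TBE, 200 V); autoradiography.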

Assay [2] in a line: Inhibition of NF-KB p50 subunit/DNA interaction after 20 mins by EMSA. Put shortly:
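Human NF-κB p50 protein (10 ng) preincubated 20 min at room temperature with varying compound concentrations in buffer TF plus 5% glycerol, 1 mM DTT. Then 0.25 ng 32P-labeled double-stranded NF-κB consensus oligo (5'-CGC TGG GGA CTT TCC ACG G-3') added for 20 min more. Complexes resolved on 6% polyacrylamide gel in 0.25× TBE at 200 V; autoradiography.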

Assay [3] concerns IB3-1. Description: Inhibition of NFkappa B in human IB3-1 cells assessed as inhibition of TNF-alpha-induced IL8 mRNA accumulation at 50 uM after 24 hrs by RT-PCR analysis relative to control. The assay is classed as cell-based. Put shortly: (§1)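 IB3-1 CF bronchial cells (ΔF508/W1282X, adeno12/SV40-immortalized) grown in LHC-8 with 5% FBS, without gentamycin, at 37 °C. Exposed to compound and TNF-α (80 ng/ml) for 24 h. Total RNA extracted with TRIzol, oligo(dT)-primed AMV reverse transcription, then 40-cycle real-time PCR with IL-8 primers. IL-8 mRNA expressed relative to uninduced IB3-1 cells; n = 3.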

The subject of assay [4] is IB3-1. Description: Inhibition of NFkappa B in human IB3-1 cells assessed as inhibition of TNF-alpha-induced IL8 mRNA accumulation at 30 uM after 24 hrs by RT-PCR analysis relative to control. The assay is classed as cell-based. In outline:
as §1

In assay [5] the test system is IB3-1. Description: Inhibition of NFkappa B in human IB3-1 cells assessed as inhibition of TNF-alpha-induced IL8 protein release at 30 uM after 24 hrs relative to control. It counts as cell-based. Put shortly: (§2)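 IB3-1 CF cells in LHC-8 with 5% FBS treated 24 h with compound plus TNF-α (80 ng/ml). IL-8 released into the culture supernatant measured by singleplex bead immunoassay (Bio-Plex): sample incubated with anti-IL-8 beads, then detection antibody, then streptavidin-phycoerythrin, read against cytokine standards as pg/ml; n = 3.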

Assay [6] relates to IB3-1. Description: Inhibition of NFkappa B in human IB3-1 cells assessed as inhibition of TNF-alpha-induced IL8 protein release at 50 uM after 24 hrs relative to control. It counts as cell-based. Put shortly:
as §2

The test system of assay [7] is IB3-1. Nature of the assay: Inhibition of NFkappa B in human IB3-1 cells assessed as inhibition of TNF-alpha-induced IL8 mRNA accumulation at 10 uM after 24 hrs by RT-PCR analysis relative to control. It counts as cell-based. Put shortly: as §1
Assay [8] relates to IB3-1. Nature of the assay: Inhibition of NFkappa B in human IB3-1 cells assessed as inhibition of TNF-alpha-induced IL8 protein release at 10 uM after 24 hrs relative to control. It counts as cell-based. In outline: as §2

As to `Cc1c(CC(=O)NC(Cc2ccccc2)C(=O)O)c(=O)oc2cc3occ(C(C)(C)C)c3cc12` (racemic), the inhibition result in assay [1] and in assay [2] was “Active” throughout.
With `Cc1c(CC(=O)N[C@@H](Cc2ccccc2)C(=O)O)c(=O)oc2cc3occ(C(C)(C)C)c3cc12`, the inhibition result in assay [1] and in assay [2] was “Active” each time.
Regarding `Cc1c(CC(=O)NC(Cc2ccccc2)C(=O)O)c(=O)oc2c(C)c3occ(C(C)(C)C)c3cc12` (racemic), the inhibition result (in the assay on IB3-1 [3]; with IB3-1 [4]; in assay [1]; in the assay with IB3-1 [5]; in the assay with IB3-1 [6]) was “Active” throughout. Besides, the inhibition result in the assay on IB3-1 [7] and in the assay with IB3-1 [8] was “inactive” in each case.
